JMJD2C inh – inhibitors of human GASC-1 (JMJD2C) demethylase. GST-JMJD2C(1-420) H3K9me3 demethylation, DELFIA europium. inhibition, % at 2.35 µM. 0.069% of 330,000 active. AID 2099;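 active means more than half of a compound's replicate wells show inhibition beyond 50%, single wells judged on their own value; inconclusive means some, but no more than half, of replicates pass 50% inhibition; inactive means no replicate passes 50% inhibition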;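 further: signal counts dimethyl H3K9 product captured on neutravidin plate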
Target sequence (Q9H3R0 1-420 limits assumed): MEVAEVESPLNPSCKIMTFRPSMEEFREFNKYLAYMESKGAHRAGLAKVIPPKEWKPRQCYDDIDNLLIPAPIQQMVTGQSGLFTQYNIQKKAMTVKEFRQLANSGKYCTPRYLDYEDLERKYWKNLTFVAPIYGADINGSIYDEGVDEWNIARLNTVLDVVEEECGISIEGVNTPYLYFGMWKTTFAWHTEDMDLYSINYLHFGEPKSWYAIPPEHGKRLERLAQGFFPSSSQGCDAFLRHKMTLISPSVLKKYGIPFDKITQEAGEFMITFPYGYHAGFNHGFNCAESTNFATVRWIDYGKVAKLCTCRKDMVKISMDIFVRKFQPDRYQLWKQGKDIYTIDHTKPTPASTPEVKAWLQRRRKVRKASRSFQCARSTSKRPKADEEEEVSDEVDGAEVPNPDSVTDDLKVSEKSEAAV
A3G deaminase – inhibitors of human APOBEC3G DNA deaminase. recombinant A3G, ssDNA deamination FAM/TAMRA fluorescence. inhibition, % at 20 µM. 0.28% of 330,000 active. AID 493012;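 active means inhibition of at least 40% at 20 µM, with no more than 30% in the related APOBEC3A deaminase screen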
UCH37 inh – human UCH37 deubiquitinating enzyme inhibition. purified proteasome/UCH37, Ub-AMC cleavage fluorescence. Q9Y5K5. inhibition, % (concentration not given with the values). 0.33% of 330,000 active;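 active means mean inhibition over replicate wells above about 20%, limit read from the data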
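Material: human UCH37 enzyme supplied as purified proteasome complex. Measure: % inhibition of Ub-AMC cleavage fluorescence. Medium: pH 7.4 Tris-HCl (50 mM) with ovalbumin, ATP-MgCl2, DTT. Times: 30 min preincubation with enzyme, 25 min cleavage at room temperature. Detection: AMC fluorescence intensity at 355/460 nm.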
APOBEC3A inh – blocks human APOBEC3A ssDNA deamination | P31941 | recombinant A3A, FAM/TAMRA ssDNA deamination fluorescence | inhibition, % at 20 µM | 0.41% of 330,000 active | AID 493011;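 active means at least 40% inhibition at 20 µM here, with at most 30% in a related deaminase screen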
Target sequence (P31941 whole entry, looked up): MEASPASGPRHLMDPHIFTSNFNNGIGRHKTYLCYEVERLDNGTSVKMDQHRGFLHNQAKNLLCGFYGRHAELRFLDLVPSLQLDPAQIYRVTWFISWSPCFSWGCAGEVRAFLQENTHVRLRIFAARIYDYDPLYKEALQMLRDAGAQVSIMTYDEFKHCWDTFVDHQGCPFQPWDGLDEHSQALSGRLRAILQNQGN
APOBEC3G confirm – confirmation of human APOBEC3G DNA deaminase inhibitors | shares compounds with A3G deaminase | recombinant A3G ssDNA deaminase, UDG/FAM-TAMRA fluorescence | AID 493152 | inhibition, % at 20 µM | 72% of 890 active;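 active means inhibition reaching a set limit in any replicate at 20 µM, the limit being 80% of the first screen's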
UDG A3G counter – inhibits E. coli UDG, flagging false APOBEC3G inhibitors; shares compounds with A3G deaminase; UDG counterscreen, FAM/TAMRA oligo fluorescence; inhibition, % at 20 µM; 710 tested, under 10 active; AID 504715;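 active means compounds giving 40% or more inhibition at 20 µM in any one of the three replicates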;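 further: inhibitors lower the FAM signal released by uracil excision and alkaline cleavage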
Of the large screens only hits and unclear results are named; the others gave an inactive call (follow-up assays come after a bar, where shown). The list is not random: actives were taken first. Their share in the collection is about 0.97%.

O=C(Nc1cc(S(=O)(=O)N2CCOCC2)ccc1N1CCCC1)c1ccc2c(c1)S(=O)(=O)c1ccccc1C2=O	A3G deaminase 64.2 | APOBEC3G confirm 74.0
CCc1nnc(SCC(=O)N2CCc3ccccc32)n1CC	none
C=C(C)C(=O)Nc1cccc(C2=NOC3(C2)C[C@@H](C(N)=O)N(C(=O)c2ccc(Cl)cc2)C3)c1 (stereo not given in full)	A3G deaminase 100.4 | APOBEC3G confirm 90.2 | UDG A3G counter inactive
CCc1ccc(CN2CCC(C(=O)Nc3ccc(Oc4ccccc4)nc3)CC2)o1	A3G deaminase 41.4 | APOBEC3G confirm inactive
CN(C(=NS(=O)(=O)c1cccs1)c1ccccc1)c1ccccc1	none (no result: JMJD2C inh, A3G deaminase, APOBEC3A inh)
O=S(=O)(c1c(F)cccc1F)N1CCCC2CCCCC21 (stereo not given)	A3G deaminase 52.5 | APOBEC3G confirm inactive | UDG A3G counter inactive
CC(=N/N=C1/NC(=O)CC(C(=O)O)S1)c1ccccc1 (stereo not given)	none (no result: JMJD2C inh, A3G deaminase, APOBEC3A inh)
Cc1cccc(N=C2NC(=O)/C(=C/c3cccn3C)S2)c1C	none
CC1=C(C#N)C2C(C1=NO)C2(C)C (stereo not given)	none (no result: JMJD2C inh, A3G deaminase, APOBEC3A inh)
Cc1c(C(=O)OCC(=O)N2CCC(C)CC2)oc2ccccc12	none
CC(=NNC(=O)c1ccncc1)c1cccc(NC(=O)c2ccc(Cl)s2)c1	none (no result: JMJD2C inh, A3G deaminase, APOBEC3A inh)
O=C(NCc1nnc(SCC(=O)N2CCCCCC2)o1)c1ccco1	A3G deaminase 77.3 | APOBEC3G confirm inactive | UDG A3G counter inactive
COc1ccc(NC(=O)c2ccc3c(c2)NC(=O)CS3)cc1S(=O)(=O)Nc1ccc(Br)cc1	A3G deaminase 55.2 | APOBEC3G confirm 30.0 | UDG A3G counter inactive
C=C(C)C(=O)Nc1cccc(C2=NOC3(C2)C[C@@H](C(N)=O)N(C(=O)c2cc([N+](=O)[O-])cc([N+](=O)[O-])c2C)C3)c1 (stereo not given in full)	A3G deaminase 43.6 | APOBEC3G confirm 59.3 | UDG A3G counter inactive
Cc1ccc([N+](=O)[O-])c(C(=O)NN=Cc2cccnc2)c1	none (no result: JMJD2C inh, A3G deaminase, APOBEC3A inh)
CC(C)(C)C1=Nn2c(nnc2-c2n[nH]c3c2CCC3)SC1	A3G deaminase 48.8 (no result: JMJD2C inh) | APOBEC3G confirm 71.4 | UDG A3G counter inactive
CCCC(C)c1nnc(NC(=O)C2CC(=O)N(CCc3ccc(F)cc3)C2)s1 (stereo not given)	A3G deaminase 45.1 | APOBEC3G confirm 21.6 | UDG A3G counter inactive
COc1ccccc1-c1nc2ccccc2nc1-c1ccccc1OC	none
Cc1nn(CC(=O)NC2C(=O)N3C(C(=O)O)=C(CSc4nnnn4C)CSC23)cc1Br (stereo not given)	none
Cc1ccc(NS(=O)(=O)c2cc(NC(=O)c3ccc4c(c3)NC(=O)CS4)ccc2C)c(C)c1	none
CC(=O)/C(=N/Nc1cccc(C)c1)N1CCOCC1	A3G deaminase 45.4 (no result: UCH37 inh) | APOBEC3G confirm inactive | UDG A3G counter inactive
O=C(CSc1nnc(SCc2ccc(Cl)cc2)s1)NN=Cc1ccccc1Cl	none (no result: JMJD2C inh, A3G deaminase, APOBEC3A inh)
CCOC(=O)c1c(NC(=O)C2CCCO2)sc(C(=O)OC(C)(C)C)c1C (stereo not given)	A3G deaminase 47.0 | APOBEC3G confirm 33.1 | UDG A3G counter inactive
COc1ccccc1NNC(=O)C(O)(c1ccccc1)c1ccccc1	A3G deaminase 55.6 | APOBEC3G confirm inactive
COc1ccc(C=NN=Cc2ccc(OC)cc2)cc1	none (no result: JMJD2C inh, A3G deaminase, APOBEC3A inh)
CCC(C)Oc1ccc(/C=C/c2[nH]c(=O)[nH]c(=O)c2[N+](=O)[O-])cc1OC (stereo not given)	none
O=C(Nc1cc(S(=O)(=O)N2CCOCC2)ccc1N1CCCCC1)c1ccccc1	none (no result: JMJD2C inh)
O=C(C1CCN(c2ncnc3c2nc2n3CCCCC2)CC1)N1CCN(c2ccccc2F)CC1	A3G deaminase 45.6 | APOBEC3G confirm inactive
COc1ccccc1/C=C/C=N/NC(=O)c1cc(-c2ccco2)[nH]n1	A3G deaminase 63.6 (no result: UCH37 inh) | APOBEC3G confirm 21.4 | UDG A3G counter inactive
O=C(NN=Cc1cc([N+](=O)[O-])ccc1N1CCCC1)c1ccccn1	none (no result: JMJD2C inh, A3G deaminase, APOBEC3A inh)
Cc1nonc1C(=O)NN=Cc1ccncc1	none (no result: JMJD2C inh, A3G deaminase, APOBEC3A inh)
COc1ccc(S(=O)(=O)n2nc(OC(=O)c3cccs3)cc2N)cc1	A3G deaminase 53.8 | APOBEC3G confirm inactive
CCOC(=O)C1=C(C)N=c2sc(=Cc3cccc(OCC(=O)O)c3)c(=O)n2C1c1ccccc1 (stereo not given)	none (no result: JMJD2C inh, A3G deaminase, APOBEC3A inh)
S=c1[nH]c2ccc(Cl)cc2[nH]1	A3G deaminase 40.6 | APOBEC3G confirm 80.6 | UDG A3G counter inactive
Oc1ccc(-c2cn3c(n2)SCC3)cc1O	A3G deaminase 58.7 | APOBEC3G confirm 76.4 | UDG A3G counter inactive
N#C/C(=C\c1ccc(N2CCCCC2)o1)C(=O)Nc1cccc(Br)c1	none
Cc1ccc(Oc2ncccc2C=NO)cc1	none (no result: JMJD2C inh, A3G deaminase, APOBEC3A inh)
CCn1c(-c2cccc(S(=O)(=O)N3CCCC3)c2)n[nH]c1=S	A3G deaminase 50.9 | APOBEC3G confirm 26.8 | UDG A3G counter inactive
Clc1ccccc1-c1nn2c(-c3ccncc3)nnc2s1	A3G deaminase 48.9 | APOBEC3G confirm 25.3 | UDG A3G counter inactive
CCn1c(-c2cccc(Br)c2)n[nH]c1=S	A3G deaminase 46.8 | APOBEC3G confirm 63.4 | UDG A3G counter inactive
Cc1nn(Cc2ccc(C(=O)O)o2)c(C)c1[N+](=O)[O-]	A3G deaminase 54.4 | APOBEC3G confirm inactive | UDG A3G counter inactive
COc1ccc(NC(=O)CN2C(=O)/C(=C3\SC(=S)N(CCC(=O)O)C3=O)c3ccccc32)cc1	A3G deaminase 53.2 | APOBEC3G confirm 71.4 | UDG A3G counter inactive
Cc1cccc(-n2c(C)cc(C=NNC(=O)c3ccc(CN4CCOCC4)cc3)c2C)c1	none (no result: JMJD2C inh, A3G deaminase, APOBEC3A inh)
Cc1ccc2c(c1Br)C(=NN1C(=O)c3ccccc3C1=O)C(=O)N2	none (no result: JMJD2C inh, A3G deaminase, APOBEC3A inh)
CC(C)Cn1c(-c2cccc(S(=O)(=O)N3CCOCC3)c2)n[nH]c1=S	A3G deaminase 44.0 | APOBEC3G confirm 69.2 | UDG A3G counter inactive
O=C(Nc1cc(S(=O)(=O)N2CCOCC2)ccc1N1CCCCC1)c1ccc(Cl)cc1	A3G deaminase 59.1 | APOBEC3G confirm 67.7 | UDG A3G counter inactive
COc1ccccc1N1CCN(N=Cc2ccc(C)o2)CC1	none (no result: JMJD2C inh, A3G deaminase, APOBEC3A inh)
CCn1c(-c2ccc([N+](=O)[O-])cc2)n[nH]c1=S	A3G deaminase 45.8 | APOBEC3G confirm 72.9 | UDG A3G counter inactive
Cc1cc(C)n2c(=S)[nH]nc2n1	A3G deaminase 91.8 | APOBEC3G confirm 90.3 | UDG A3G counter inactive
CC(=O)Nc1ccc(S(=O)(=O)NNC(=O)c2cccc(Cl)c2)cc1	A3G deaminase 75.6 | APOBEC3G confirm inactive
OCc1ccccc1SSc1ccccc1CO	A3G deaminase 44.3 | APOBEC3G confirm 50.6 | UDG A3G counter inactive
CCOc1ccc(N)c(SSc2cc(OCC)ccc2N)c1	A3G deaminase 72.1 | APOBEC3G confirm 96.1 | UDG A3G counter inactive
O=c1cc(CN2CCN(c3ccc(O)cc3)CC2)nc2scc(-c3ccccc3)n12	A3G deaminase 73.4 | APOBEC3G confirm inactive

Source: PubChem
